The record followed here is ChEMBL document CHEMBL4414577, “Discovery of Pyrrolo[2,3-b]pyridine (1,7-Dideazapurine) Nucleoside Analogues as Anti-Trypanosoma cruzi Agents” (J Med Chem, 2019).

Data set [1] has as its system Trypanosoma cruzi. The data set is described as follows: In vivo antitrypanosomal activity against Trypanosoma cruzi Y trypomastigotes infected in Swiss mouse assessed as reduction in parasitemia at 25 mg/kg, po administered twice daily for 5 days with 2 days interval for 3 cycles in presence of cyclophosphamide by light microscopy. Format: functional, organism-based. A digest of the protocol: (§1)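 Infected mice were dosed orally at 25 mg/kg b.i.d. from 5 dpi, either for 5 days or for 15 days (3 × 5 days, 2 days apart). Mice with negative parasitemia up to 30 days post-treatment then received cyclophosphamide i.p. at 50 mg/kg/day. This was given in three cycles of 4 days, each followed by 3 drug-free days. Tail-vein blood parasitemia was then read by light microscopy.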

A short description of data set [2]: Drug metabolism in mouse liver microsomes assessed as UGT-mediated metabolism by measuring compound remaining at 5 uM incubated for 60 mins in presence of UDPGA by UPLC-MS analysis. In kind it is ADME. As to conditions: read-out: Stability. The procedure, abridged: (§2)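 Compound incubated with male mouse, rat, dog or pooled human S9 fractions, with NADPH (phase I) or […], sampled at 0, 15, 30 and 60 min. Read-out is percent parent remaining. Two independent experiments of two biological replicates; diclofenac and fluconazole used as assay controls.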

Data set [3] in a line: Drug metabolism in dog liver microsomes assessed as UGT-mediated metabolism by measuring compound remaining at 5 uM incubated for 15 mins in presence of UDPGA by UPLC-MS analysis. As to conditions: read-out: Stability. In kind it is ADME, Canis lupus familiaris. A digest of the protocol:
as §2

The test system of data set [4] is Trypanosoma cruzi. The data set is described as follows: Antitrypanosomal activity against Trypanosoma cruzi Y amastigotes infected in Swiss mouse primary cardiac cells incubated for 168 hrs with media replenishment for every 48 hrs followed by compound washout and measured after 168 hrs by light microscopic method. In kind it is functional, organism-based. The procedure, abridged:
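Cardiac cells plated 24 h, then infected 24 h at 37 °C with Y-strain bloodstream trypomastigotes (parasite:host 10:1) and washed. Serial dilutions (up to 5 µM) for 168 h at 37 °C, drug medium renewed every 48 h. PBS rinse, 168 h drug-free. Giemsa-stained; infected cells and parasites per cell scored in 200 cells. EC50 from infection-index inhibition; two experiments, duplicate.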

Data set [5] in a line: Toxicity in Swiss Webster mouse infected with Trypanosoma cruzi Y trypomastigotes assessed as appearance of clinical symptoms at 25 mg/kg, po administered twice daily via gavage for 5 days starting from 5 days post-infection and measured daily up to 40 days post-infection. Format: organism-based. As to conditions: in vivo. A digest of the protocol:
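Male Swiss Webster mice were infected i.p. with 10⁴ Y-strain trypomastigotes and treated by oral gavage for 5 days from 5 dpi. Regimens were 25 mg/kg b.i.d. (10% EtOH/citrate vehicle) or benznidazole 100 mg/kg s.i.d. Body weight and visual clinical signs were monitored, with daily mortality checks up to 40 dpi. There were six mice per group.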

Data set [6] in a line: Drug metabolism in rat liver microsomes assessed as UGT-mediated metabolism by measuring compound remaining at 5 uM incubated for 30 mins in presence of UDPGA by UPLC-MS analysis. Format: ADME. As to conditions: read-out: Stability. The procedure, abridged:
as §2

Data set [7] relates to Trypanosoma cruzi. Put plainly: In vivo antitrypanosomal activity against Trypanosoma cruzi Y trypomastigotes infected in Swiss mouse assessed as reduction in parasitemia at 25 mg/kg, po administered twice daily via gavage for 5 days starting from 5 days post-infection and measured up to 30 days post-infection by light microscopic method relative to control. In kind it is functional. On the set-up: scale not given: the % may be the effect or the level left. A digest of the protocol:
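Male Swiss Webster mice (18-20 g, six per group) were infected i.p. with 10⁴ Y-strain bloodstream trypomastigotes. Treatment began at 5 dpi, only in mice with detectable parasitemia. Dosing was 25 mg/kg b.i.d. by oral gavage for 5 days, using a 2.0 mg/mL formulation in 10% EtOH, 0.1 M citrate pH 3.02. Parasites in 5 μL tail-vein blood were counted microscopically up to 30 dpi, against vehicle-treated infected mice.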

Data set [8] is described as follows: Drug metabolism in dog liver microsomes assessed as CYP450-mediated metabolism by measuring parent compound remaining at 5 uM incubated for 60 mins in presence of NADPH by UPLC-MS analysis. In kind it is ADME, Canis lupus familiaris. The settings on record: read-out: Stability. A digest of the protocol:
as §2

Data set [9] can be described thus: Drug metabolism in dog liver microsomes assessed as CYP450-mediated metabolism by measuring parent compound remaining at 5 uM measured immediately in presence of NADPH by UPLC-MS analysis. Format: ADME, Canis lupus familiaris. As to conditions: read-out: Stability. The procedure, abridged:
as §2

Data set [10] can be described thus: Drug metabolism in mouse liver microsomes assessed as UGT-mediated metabolism by measuring compound remaining at 5 uM incubated for 30 mins in presence of UDPGA by UPLC-MS analysis. The settings on record: read-out: Stability. Format: ADME. A digest of the protocol:
as §2

Data set [11] has as its system Trypanosoma cruzi. Put plainly: Antitrypanosomal activity against bloodstream form of Trypanosoma cruzi Y trypomastigotes measured after 24 hrs by Neubauer chamber-based light microscopic analysis. Format: functional, organism-based.
The target of data set [12] is T1, Cytochrome P450 (Homo sapiens, UniProt P04798+P05177+P05181+P08684+P10632+P10635+P11509+P11712+P13584+P20813+P20815+P20853+P24462+P24903+P33260+P33261+P51589+P78329+P98187+Q02928+Q08477+Q16678+Q16696+Q5TCH4+Q6VVX0+Q7Z449+Q8TAV3+Q96SQ9+Q9HB55). The data set is described as follows: Drug metabolism in human liver S9 fraction assessed as CYP450-mediated metabolism by measuring parent compound remaining at 5 uM incubated for 15 mins in presence of NADPH by UPLC-MS analysis. Format: ADME, subcellular. As to conditions: read-out: Stability. A digest of the protocol:
as §2

The target of data set [13] is T1, Cytochrome P450. The data set is described as follows: Drug metabolism in human liver S9 fraction assessed as CYP450-mediated metabolism by measuring parent compound remaining at 5 uM measured immediately in presence of NADPH by UPLC-MS analysis. Format: ADME, subcellular. As to conditions: read-out: Stability. The procedure, abridged:
as §2

Data set [14] relates to Trypanosoma cruzi. Put plainly: In vivo antitrypanosomal activity against Trypanosoma cruzi Y trypomastigotes infected in Swiss mouse assessed as mouse survival at 25 mg/kg, po administered twice daily for 5 days with 2 days interval for 3 cycles and measured […]. Format: functional, organism-based. The procedure, abridged:
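Male Swiss Webster mice infected i.p. with 10⁴ Y-strain bloodstream trypomastigotes; six per group. Oral gavage from 5 dpi for 15 days (three 5-day rounds, 2 days off): test compound 25 mg/kg b.i.d., benznidazole 100 mg/kg s.i.d. Parasites counted in 5 μL tail blood to 30 dpi; mortality followed to 53 dpi.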

The nature of data set [15]: Drug metabolism in rat liver microsomes assessed as UGT-mediated metabolism by measuring compound remaining at 5 uM measured immediately in presence of UDPGA by UPLC-MS analysis. The settings on record: read-out: Stability. In kind it is ADME. The procedure, abridged:
as §2

Data set [16] in a line: Drug metabolism in rat liver microsomes assessed as CYP450-mediated metabolism by measuring parent compound remaining at 5 uM incubated for 15 mins in presence of NADPH by UPLC-MS analysis. As to conditions: read-out: Stability. Format: ADME. The procedure, abridged: as §2
A short description of data set [17]: Drug metabolism in rat liver microsomes assessed as CYP450-mediated metabolism by measuring parent compound remaining at 5 uM measured immediately in presence of NADPH by UPLC-MS analysis. In kind it is ADME. The settings on record: read-out: Stability. The procedure, abridged: as §2
Data set [18] in a line: Drug metabolism in mouse liver microsomes assessed as UGT-mediated metabolism by measuring compound remaining at 5 uM incubated for 15 mins in presence of UDPGA by UPLC-MS analysis. Format: ADME. As to conditions: read-out: Stability. A digest of the protocol:
as §2

Data set [19] in a line: Drug metabolism in mouse liver microsomes assessed as CYP450-mediated metabolism by measuring parent compound remaining at 5 uM incubated for 60 mins in presence of NADPH by UPLC-MS analysis. Format: ADME. The settings on record: read-out: Stability.
Data set [20] relates to Trypanosoma cruzi. Put plainly: In vivo antitrypanosomal activity against Trypanosoma cruzi Y trypomastigotes infected in Swiss mouse assessed as reduction in parasitemia at 25 mg/kg, po administered twice daily via gavage for 5 days starting from 5 days post-infection in presence of cyclophosphamide by light microscopic method. In kind it is functional, organism-based. The procedure, abridged:
as §1

Each structure is given as a SMILES string. Calls of active or inactive are those of the source. The calls are words filed in the database; no cut-off is given here. Bounds are passed on as bounds.

Take `Nc1ccnc2c1c(I)cn2[C@@H]1O[C@H](CO)[C@@H](O)[C@H]1O`: the outcome with Trypanosoma cruzi [1], in the data set on Trypanosoma cruzi [14] and with Trypanosoma cruzi [20] was inactive. For the same molecule, the remaining at 1 h, 5 µM in data set [2] was 101%; in data set [8], 92%; in data set [19], 94%. In addition, the remaining at 0.25 h, 5 µM in data set [3] worked out at 94%; at Cytochrome P450 [12] it was 99%; in data set [16] it was 88%; in data set [18] it was 102%. In addition, the EC50 in the data set on Trypanosoma cruzi [4] was over 5 µM; in the data set on Trypanosoma cruzi [11], over 70 µM. Also, the results for the Activity entry (in [5]; with Trypanosoma cruzi [7]) were “Non-Toxic” and 100%, respectively. Besides, the figures for the remaining at 0.5 h, 5 µM in [6] and in [10] were 94% and 103%, respectively. Further, the remaining at 0 min, 5 µM (in data set [9]; on Cytochrome P450 [13]; in data set [15]; in data set [17]) was 100% each time.
